Assay results of several laboratories.
Compare with care: the assays were run in different laboratories. pEC50, pIC50: −log10 of the molar value.
Effect on: cell growth or viability

| SMILES | cell line | technique | tested at | time | measurement | result |
| --- | --- | --- | --- | --- | --- | --- |
| Cc1nc(Nc2ncc(C(=O)Nc3c(C)cccc3Cl)s2)cc(N2CC[C@H](O)C2)n1 | REH | ATP luminescence | 10 µM | 72 h | inhibition | 32% |
| O=C1Nc2ccccc2C1=Nc1ccccc1Br | L02 | MTT | – | 48 h | pIC50 | 4.50 |
| Cc1ncsc1-c1ccc(CNC(=O)[C@@H]2C[C@@H](O)CN2C(=O)[C@@H](NC(=O)COCCOCCOCCNC(=O)C[C@@H]2N=C(c3ccc(Cl)cc3)c3c(sc(C)c3C)-n3c(C)nnc32)C(C)(C)C)cc1 | HCC1806 | MTT | – | 6 days | IC90 | 810 nM |
| C[C@H](Oc1nccc(-c2noc3c2CCC[C@@]32CCCc3sc(N)c(C#N)c32)n1)[C@@H]1CCCN1C | BaF3 | – | – | 72 h | pEC50 | 7.38 |
| Cc1ccc(CN2C(=O)C(=Nc3c(C(C)C)cccc3C(C)C)c3ccccc32)cc1 | L02 | MTT | – | 48 h | pIC50 | 3.75 |
| C[C@H]1CNCCN1c1nccc(-c2noc([C@@]3(C)CCCc4sc(N)c(C#N)c43)n2)n1 | BaF3 | – | – | 72 h | pEC50 | 5.80 |
| C[C@H](Nc1ccc2c(c1)OCCn1cc(N3C(=O)OC[C@H]3C(F)F)nc1-2)C(N)=O | MFM-223 | ATP luminescence | – | 5 days | pEC50 | 5.86 |
| C[C@H]1CN(C)CCN1c1nccc(-c2noc3c2CCC[C@@]32CCCc3sc(N)c(C#N)c32)n1 | BaF3 | – | – | 72 h | pEC50 | 6.32 |
| Cc1ccc(CN2C(=O)C(=Nc3cccc(C)c3)c3ccccc32)cc1 | L02 | MTT | – | 48 h | pIC50 | 4.99 |
